The source made the active and inactive calls. The rule behind the calls is not given here.
Columns and labels:
[1] = molecular target: T1, Transient receptor potential cation channel subfamily M member 2 (Homo sapiens, UniProt O94759); experiment: Inhibition of human TRPM2 expressed in HEK293T cells assessed as blocked of ADPR-activated current by whole cell patch clamp electrophysiology; assay type: cell-based
[2] = molecular target: T1, Transient receptor potential cation channel subfamily M member 2; experiment: Inhibition of human TRPM2 expressed in HEK293T cells assessed as suppression of H2O2-induced calcium flux at 1 uM measured after 30 mins by Fluo-3/AM assay; assay type: cell-based
Mus musculus [3] = experiment: Neuroprotective activity in mouse model of transient middle cerebral artery occlusion-induced cerebral ischemia-reperfusion injury assessed as reduction in infarct volume at 0.3 mg/kg, iv treated for 3 hrs after onset of reperfusion by TTC staining based assay (reference value: 52 +/- 1.7%); assay type: functional; set-up: scale not given: the % may be the effect or the level left
Mus musculus [4] = experiment: Neuroprotective activity in mouse model of transient middle cerebral artery occlusion-induced cerebral ischemia-reperfusion injury assessed as reduction in infarct volume at 1 mg/kg, iv treated for 3 hrs after onset of reperfusion by TTC staining based assay (reference value: 52 +/- 1.7%); assay type: functional; set-up: scale not given: the % may be the effect or the level left
Mus musculus [5] = experiment: Neuroprotective activity in mouse model of transient middle cerebral artery occlusion-induced cerebral ischemia-reperfusion injury assessed as reduction neurological score at 1 mg/kg, iv treated for 3 hrs after onset of reperfusion by TTC staining based assay relative to control; assay type: functional, organism-based
Mus musculus [6] = experiment: Neuroprotective activity in mouse model of transient middle cerebral artery occlusion-induced cerebral ischemia-reperfusion injury assessed as reduction in infarct volume at 3 mg/kg, iv treated for 3 hrs after onset of reperfusion by TTC staining based assay (reference value: 57.6 +/- 4.9%); assay type: functional; set-up: scale not given: the % may be the effect or the level left
SH-SY5Y [7] = experiment: Neuroprotective activity against oxygen glucose deprivation/reperfusion-induced cell death in human SH-SY5Y cells assessed as cell viability at 3 uM […] by CCK8 assay relative to control; assay type: functional
Mus musculus [8] = experiment: Neuroprotective activity in mouse model of transient middle cerebral artery occlusion-induced cerebral ischemia-reperfusion injury assessed as reduction neurological score at 0.3 mg/kg, iv treated for 3 hrs after onset of reperfusion by TTC staining based assay relative to control; assay type: functional, organism-based
SH-SY5Y [9] = experiment: Cytotoxicity against human SH-SY5Y cells assessed as cell viability under normoxic/normal sugar condition at 10 to 30 uM by CCK-8 assay; assay type: cell-based; conditions: dose 10-30 µM
Method in brief: (§1)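 SH-SY5Y cells were seeded at 2 × 10⁴ per well and grown 12 h at 37 °C. They were then treated with compound (1–30 μM) under normoxic, normal-glucose conditions for 24 h. CCK-8 (10%) was added for 2 h at 37 °C and OD450 read. Viability was taken relative to untreated control after blank subtraction, with three replicate wells.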

Mus musculus [10] = experiment: Neuroprotective activity in mouse model of transient middle cerebral artery occlusion-induced cerebral ischemia-reperfusion injury assessed as reduction neurological score at 3 mg/kg, iv treated for 3 hrs after onset of reperfusion by TTC staining based assay (reference value: 2.4 +/- 0.5); assay type: functional
[11] = molecular target: T2, Transient receptor potential cation channel subfamily M member 8 (Homo sapiens, UniProt Q7Z2W7); experiment: Inhibition of human TRPM8 expressed in HEK293T cells assessed as blocked of menthol-activated current at 10 uM by whole cell patch clamp electrophysiology relative to control; assay type: cell-based
Method in brief: (§2)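 Whole-cell patch clamp was run at room temperature on HEK293T cells transiently cotransfected with human TRPM8 plus GFP, 24–48 h before recording. ECS was 145 NaCl, 5.6 KCl, 2 MgCl₂, 1.2 CaCl₂, 10 HEPES, pH 7.2. Current was activated with 1 mM menthol, and compound was perfused at least 60 s after it stabilized. Inhibition was calculated relative to stable agonist current minus residual current; n = 3–6.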
Target sequence in this assay (Q7Z2W7 whole entry, looked up, the tested form may be a part): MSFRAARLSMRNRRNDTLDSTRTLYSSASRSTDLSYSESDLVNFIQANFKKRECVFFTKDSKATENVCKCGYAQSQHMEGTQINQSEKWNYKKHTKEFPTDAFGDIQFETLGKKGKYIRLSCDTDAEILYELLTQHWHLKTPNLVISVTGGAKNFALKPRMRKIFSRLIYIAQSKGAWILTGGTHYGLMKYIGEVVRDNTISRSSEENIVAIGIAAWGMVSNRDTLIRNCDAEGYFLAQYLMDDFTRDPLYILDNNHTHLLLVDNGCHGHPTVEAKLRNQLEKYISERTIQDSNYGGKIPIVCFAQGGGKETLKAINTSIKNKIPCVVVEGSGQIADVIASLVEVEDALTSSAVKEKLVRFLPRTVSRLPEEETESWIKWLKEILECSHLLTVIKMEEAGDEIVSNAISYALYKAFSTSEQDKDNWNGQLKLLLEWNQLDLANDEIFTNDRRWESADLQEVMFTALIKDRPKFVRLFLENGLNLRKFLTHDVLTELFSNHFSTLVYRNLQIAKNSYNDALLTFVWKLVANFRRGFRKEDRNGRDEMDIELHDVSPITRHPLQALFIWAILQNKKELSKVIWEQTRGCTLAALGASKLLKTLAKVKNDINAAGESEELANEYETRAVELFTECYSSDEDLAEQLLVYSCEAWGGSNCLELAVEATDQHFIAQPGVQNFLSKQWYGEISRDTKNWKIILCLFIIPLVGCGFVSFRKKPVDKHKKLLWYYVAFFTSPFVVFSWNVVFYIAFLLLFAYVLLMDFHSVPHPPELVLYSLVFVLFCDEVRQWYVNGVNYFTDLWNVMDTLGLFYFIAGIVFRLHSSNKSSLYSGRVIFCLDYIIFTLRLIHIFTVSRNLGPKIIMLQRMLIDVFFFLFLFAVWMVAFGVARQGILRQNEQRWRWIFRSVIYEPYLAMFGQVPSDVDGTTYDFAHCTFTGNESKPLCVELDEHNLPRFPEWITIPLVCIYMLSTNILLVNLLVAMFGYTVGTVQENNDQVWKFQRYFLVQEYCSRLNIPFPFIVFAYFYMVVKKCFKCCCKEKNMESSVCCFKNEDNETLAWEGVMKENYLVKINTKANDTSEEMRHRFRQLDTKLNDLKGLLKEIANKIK

SH-SY5Y [12] = experiment: Cytotoxicity against human SH-SY5Y cells assessed as toxicity at 30 uM incubated for 24 hrs by CCK-8 assay; assay type: cell-based; method in brief: as §1
Phospholipase A2 = Phospholipase A2 (Homo sapiens, UniProt P04054); experiment: Inhibition of PLA2 (unknown origin) using soybean phosphatidylcholine as substrate at 10 uM preincubated for 30 mins followed incubated for 60 mins after substrate addition by microplate reader relative to control
Method in brief: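 PLA2 (4 μg/L in PBS) was preincubated 30 min at 37 °C with inhibitor in 125 mM Tris. Substrate was then added for 60 min: soybean phosphatidylcholine with Tris, CaCl₂, sodium deoxycholate and 0.5% Triton X-100. Liberated free fatty acids were quantified colorimetrically at OD550. Results are % inhibition versus enzyme without inhibitor, n = 3.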

[13] = molecular target: T1, Transient receptor potential cation channel subfamily M member 2; experiment: Inhibition of human TRPM2 expressed in HEK293T cells assessed as suppression of H2O2-induced calcium flux at 0.3 uM measured after 30 mins by Fluo-3/AM assay; assay type: cell-based
[14] = molecular target: T2, Transient receptor potential cation channel subfamily M member 8; experiment: Inhibition of human TRPM8 expressed in HEK293T cells assessed as blocked of menthol-activated current by whole cell patch clamp electrophysiology relative to control; assay type: cell-based; method in brief: as §2
Target sequence in this assay (Q7Z2W7 whole entry, the tested form may be a part): as the sequence (Q7Z2W7 whole entry, looked up, the tested form may be a part) above

T1 sequence (O94759 whole entry): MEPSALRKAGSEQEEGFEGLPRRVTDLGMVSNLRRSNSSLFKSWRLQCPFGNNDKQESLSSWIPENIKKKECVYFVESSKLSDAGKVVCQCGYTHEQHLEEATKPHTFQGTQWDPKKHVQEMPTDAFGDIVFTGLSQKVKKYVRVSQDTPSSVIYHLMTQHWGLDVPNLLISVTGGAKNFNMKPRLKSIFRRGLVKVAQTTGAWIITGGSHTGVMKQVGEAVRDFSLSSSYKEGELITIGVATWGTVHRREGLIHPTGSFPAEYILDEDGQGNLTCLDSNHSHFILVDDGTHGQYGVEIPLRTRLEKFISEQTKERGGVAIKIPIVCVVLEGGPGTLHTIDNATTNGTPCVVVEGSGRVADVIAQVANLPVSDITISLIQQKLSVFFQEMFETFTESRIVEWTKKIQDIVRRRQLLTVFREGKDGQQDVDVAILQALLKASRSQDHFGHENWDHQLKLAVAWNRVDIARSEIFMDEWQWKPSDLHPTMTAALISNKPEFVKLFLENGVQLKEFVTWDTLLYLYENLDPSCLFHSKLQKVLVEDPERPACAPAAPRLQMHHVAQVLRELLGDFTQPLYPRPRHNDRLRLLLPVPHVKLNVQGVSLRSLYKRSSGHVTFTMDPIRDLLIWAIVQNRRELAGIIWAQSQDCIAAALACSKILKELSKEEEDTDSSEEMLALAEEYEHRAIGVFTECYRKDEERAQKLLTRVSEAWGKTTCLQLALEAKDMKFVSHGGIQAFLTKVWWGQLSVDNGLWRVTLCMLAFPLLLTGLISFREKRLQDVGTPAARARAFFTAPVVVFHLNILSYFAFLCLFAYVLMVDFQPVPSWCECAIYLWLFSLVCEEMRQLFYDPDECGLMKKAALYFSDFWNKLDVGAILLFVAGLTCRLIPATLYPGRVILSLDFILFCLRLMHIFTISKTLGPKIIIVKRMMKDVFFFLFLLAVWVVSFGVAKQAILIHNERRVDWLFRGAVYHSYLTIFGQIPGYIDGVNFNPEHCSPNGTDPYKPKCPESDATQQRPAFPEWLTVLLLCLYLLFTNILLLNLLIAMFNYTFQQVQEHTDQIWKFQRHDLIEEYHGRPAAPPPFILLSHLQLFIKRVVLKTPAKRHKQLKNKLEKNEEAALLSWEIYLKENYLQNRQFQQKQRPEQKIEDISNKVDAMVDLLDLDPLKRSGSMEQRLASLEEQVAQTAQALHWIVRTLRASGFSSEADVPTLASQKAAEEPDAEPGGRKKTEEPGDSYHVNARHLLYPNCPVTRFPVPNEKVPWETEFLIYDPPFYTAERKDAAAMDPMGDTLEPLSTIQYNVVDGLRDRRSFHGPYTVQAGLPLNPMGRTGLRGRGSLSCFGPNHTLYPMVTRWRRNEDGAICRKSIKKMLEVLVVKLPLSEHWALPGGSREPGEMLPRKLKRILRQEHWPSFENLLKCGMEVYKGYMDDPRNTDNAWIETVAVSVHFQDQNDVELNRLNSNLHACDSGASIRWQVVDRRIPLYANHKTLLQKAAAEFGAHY
Chain of Phospholipase A2 (P04054 23-148 limits assumed): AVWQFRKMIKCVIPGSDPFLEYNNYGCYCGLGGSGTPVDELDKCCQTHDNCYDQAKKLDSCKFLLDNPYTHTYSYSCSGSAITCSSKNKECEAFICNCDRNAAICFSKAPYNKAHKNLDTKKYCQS

Structure (SMILES)	inhibition [2]	also measured
CCOC(=O)Cn1nc(-c2ccc(C(F)(F)F)cc2)c2c1CCCCC2	–	IC50 [1]: 0.013 µM
O=C1CCN(C(=O)/C=C/c2ccc(-c3ccccc3)cc2)c2ccccc21	< 45%	–
CC1=NN(c2ccccc2)C(=O)C1 [EDARAVONE]	–	Activity (Mus musculus [3]): 46.2%; Activity (Mus musculus [4]): 43.9%; Activity (Mus musculus [5]): inactive; Activity (Mus musculus [6]): 39%; viability at 3 µM (SH-SY5Y [7]; read-out: Activity): 81.2%; Activity (Mus musculus [8]): inactive; Activity (SH-SY5Y [9]): Non-Toxic; Activity (Mus musculus [10]): 1.6
CCCCCc1ccc(/C=C/C(=O)Nc2cc(F)c(F)cc2C(=O)O)cc1	> 45%	–
Cc1cccc(-c2ccc(/C=C/C(=O)Nc3ccccc3C(=O)O)cc2)c1	> 45%	–
O=C(/C=C/c1ccc(-c2ccccc2F)cc1)Nc1ccccc1C(=O)O	> 45%	–
O=C(/C=C/c1ccc(-c2cccc([N+](=O)[O-])c2)cc1)Nc1ccccc1C(=O)O	> 45%	IC50 [1]: 0.398 µM; Activity (SH-SY5Y [7]): Active; inhibition [11]: 14.6%; Activity (SH-SY5Y [12]): < 10%; Activity (SH-SY5Y [9]): Non-Toxic; inhibition (Phospholipase A2): 24.6%
CCCCCc1ccc(/C=C/C(=O)c2ccccc2C(=O)O)cc1	> 45%	–
Cc1ccc(C(=O)O)c(NC(=O)/C=C/c2ccc(-c3cccc([N+](=O)[O-])c3)cc2)c1	> 45%	–
CCCCCc1ccc(/C=C/C(=O)Nc2c(Cl)cccc2C(=O)O)cc1	< 45%	–
Cc1ccc(/C=C/C(=O)Nc2ccccc2C(=O)O)cc1	< 45%	inhibition [13]: inactive
CCCCCc1ccc(/C=C/c2ccccc2C(=O)O)cc1	< 45%	–
Cc1cc(-c2ccccc2)ccc1/C=C/C(=O)Nc1ccccc1C(=O)O	> 45%	–
O=C(/C=C/c1ccc(N2CCCCC2)cc1)Nc1ccccc1C(=O)O	< 45%	inhibition [13]: inactive
O=C(/C=C/c1ccccc1)Nc1ccccc1C(=O)O	< 45%	inhibition [13]: inactive
COc1ccc(-c2ccc(/C=C/C(=O)Nc3ccccc3C(=O)O)cc2)cc1	> 45%	–
Cc1ccc(-c2ccc(/C=C/C(=O)Nc3ccccc3C(=O)O)cc2)cc1	> 45%	–
CCc1ccc(-c2ccc(/C=C/C(=O)Nc3ccccc3C(=O)O)cc2)cc1	> 45%	–
O=C(/C=C/c1ccc(-c2cccnc2)cc1)Nc1ccccc1C(=O)O	< 45%	inhibition [13]: inactive
CCCCCc1ccc(/C=C/C(=O)Nc2ccc(C)cc2C(=O)O)cc1	> 45%	IC50 [1]: 0.987 µM; Activity (SH-SY5Y [7]): Active; inhibition [11]: 85.6%; Activity (SH-SY5Y [12]): < 10%; inhibition (Phospholipase A2): inactive
O=C(/C=C/c1ccc(Cl)cc1)Nc1ccccc1C(=O)O	< 45%	inhibition [13]: inactive

Structure (SMILES)	inhibition [2]	also measured
Cc1ccccc1-c1ccc(/C=C/C(=O)Nc2ccccc2C(=O)O)cc1	> 45%	–
CCCCCc1ccc(/C=C/C(=O)N2CCC(=O)c3ccccc32)cc1	< 45%	–
O=C(/C=C/c1ccc(-c2ccc(F)cc2)cc1)Nc1ccccc1C(=O)O	< 45%	–
COc1ccccc1-c1ccc(/C=C/C(=O)Nc2ccccc2C(=O)O)cc1	> 45%	–
Clc1ccc(COC(Cn2ccnc2)c2ccc(Cl)cc2Cl)cc1 (configuration not stated) [ECONAZOLE]	–	IC50 [1]: 3 µM
CC(C)c1ccc(/C=C/C(=O)Nc2ccccc2C(=O)O)cc1	< 45%	inhibition [13]: inactive
CC(C)(C)c1ccc(-c2ccc(/C=C/C(=O)Nc3ccccc3C(=O)O)cc2)cc1	> 45%	–
CCc1ccc(/C=C/C(=O)Nc2ccccc2C(=O)O)cc1	< 45%	inhibition [13]: inactive
CCOc1ccc(/C=C/C(=O)Nc2ccccc2C(=O)O)cc1	< 45%	inhibition [13]: inactive
Cc1cc(/C=C/C(=O)Nc2ccccc2C(=O)O)ccc1-c1ccccc1	> 45%	–
O=C(/C=C/c1ccc(-c2ccccc2)cc1)Nc1cc(Cl)ccc1C(=O)O	> 45%	–
CCCc1ccc(/C=C/C(=O)Nc2ccccc2C(=O)O)cc1	< 45%	inhibition [13]: inactive
O=C(/C=C/c1ccc(-c2ccc(C(F)(F)F)cc2)cc1)Nc1ccccc1C(=O)O	> 45%	–
O=C(/C=C/c1ccc(-c2cccc(F)c2)cc1)Nc1ccccc1C(=O)O	> 45%	IC50 [1]: 0.83 µM; Activity (SH-SY5Y [12]): < 23.7%
CC(C)(C)c1ccc(/C=C/C(=O)Nc2ccccc2C(=O)O)cc1	< 45%	inhibition [13]: inactive
CCCCCc1ccc(/C=C/C(=O)Nc2cc(Cl)ccc2C(=O)O)cc1	> 45%	–
O=C(/C=C/c1ccc(-c2ccccc2)cc1)N1C(=O)c2ccccc21	< 45%	–
CCCCCc1ccc(C(=O)Nc2ccccc2C(=O)O)cc1	> 45%	–
COc1cccc(NC(=O)/C=C/c2ccc(Cl)cc2)c1	–	IC50 [14]: > 10 µM
O=C(/C=C/c1ccc(-c2cccc([N+](=O)[O-])c2)cc1)Nc1ccc(Br)cc1C(=O)O	> 45%	–
CCCCCc1ccc(/C=C/C(=O)N2CCCC(=O)c3ccccc32)cc1	< 45%	–

Structure (SMILES)	inhibition [2]	also measured
CCCCCc1ccc(/C=C/C(=O)Nc2c(C)cc(Cl)cc2C(=O)O)cc1	< 45%	–
O=C1CCCN(C(=O)/C=C/c2ccc(-c3ccccc3)cc2)c2ccccc21	< 45%	–
O=C(/C=C/c1ccc(-c2ccccc2)cc1)Nc1ccc(F)cc1C(=O)O	> 45%	–
COc1cccc(-c2ccc(/C=C/C(=O)Nc3ccccc3C(=O)O)cc2)c1	> 45%	–
O=C(/C=C/c1ccc(-c2ccccc2)cc1)Nc1ccccc1C(=O)O	> 45%	IC50 [1]: 2.56 µM
O=C(/C=C/c1ccc(-c2ccccc2)cc1)Nc1ccc(Cl)cc1C(=O)O	> 45%	–
O=C(/C=C/c1ccc(-c2cccc(Br)c2)cc1)Nc1ccccc1C(=O)O	> 45%	–
CCCCCc1ccc(/C=C/C(=O)Nc2ccc(C(=O)O)cc2)cc1	< 45%	–
CC(C)c1ccc(-c2ccc(/C=C/C(=O)Nc3ccccc3C(=O)O)cc2)cc1	> 45%	–
CC(C)NC(=O)c1ccc(/C=C/C(=O)Nc2ccccc2C(=O)O)cc1	< 45%	inhibition [13]: inactive
Clc1ccccc1C(c1ccccc1)(c1ccccc1)n1ccnc1 [CLOTRIMAZOLE]	–	IC50 [1]: 3 µM
O=C(/C=C/c1ccc(-c2ccccc2C(F)(F)F)cc1)Nc1ccccc1C(=O)O	> 45%	–
CCCCCc1ccc(NC(=O)c2ccccc2C(=O)O)cc1	> 45%	–
CCCCCc1ccc(/C=C/C(=O)Nc2cccc(C(=O)O)c2)cc1	> 45%	–
O=C(/C=C/c1ccc(-c2cccc(Cl)c2)cc1)Nc1ccccc1C(=O)O	> 45%	–
O=C(/C=C/c1ccc(N2CCOCC2)cc1)Nc1ccccc1C(=O)O	< 45%	inhibition [13]: inactive
O=C(/C=C/c1ccc(-c2ccccc2)cc1)Nc1ccc(Br)cc1C(=O)O	> 45%	IC50 [1]: 0.41 µM; Activity (SH-SY5Y [7]): Active; inhibition [11]: 93.3%; Activity (SH-SY5Y [12]): < 10%; inhibition (Phospholipase A2): inactive
CCCCCc1ccc(/C=C/C(=O)Nc2c(C(=O)O)ccc(C)c2C)cc1	< 45%	–
CCCCCc1ccc(/C=C/C(=O)Nc2c(C)cccc2C(=O)O)cc1	< 45%	–
CCCCCc1ccc(/C=C/C(=O)Nc2ccc(Br)cc2C(=O)O)cc1	> 45%	–
CCCCCc1ccc(/C=C/C(=O)Nc2cc(C)ccc2C(=O)O)cc1	> 45%	IC50 [1]: 0.467 µM; Activity (SH-SY5Y [7]): Active; inhibition [11]: 88.1%; Activity (SH-SY5Y [12]): < 10%; Activity (SH-SY5Y [9]): Non-Toxic; inhibition (Phospholipase A2): inactive

— ChEMBL document CHEMBL4834416, “The Discovery of Novel ACA Derivatives as Specific TRPM2 Inhibitors that Reduce Ischemic Injury Both In Vitro and In Vivo” (J Med Chem, 2021)
